The values that follow come from ChEMBL document CHEMBL1142726, “In search of a novel anti-HIV drug: multidisciplinary coordination in the discovery of 4-[[4-[[4-[(1E)-2-cyanoethenyl]-2,6-dimethylphenyl]amino]-2- pyrimidinyl]amino]benzonitrile (R278474, rilpivirine)” (J Med Chem, 2005).

Series [1] relates to Human immunodeficiency virus 1. The series is described as follows: Effective concentration against human immunodeficiency virus type 1 L100I mutant strain. It is filed as functional, organism-based. Summed up:
(§1)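 MT-4 human T cells infected with wild-type or mutant HIV-1, exposed to a range of compound concentrations in medium with 10% fetal calf serum. After 5 days at 37 °C, viability of infected and mock-infected cells was read by automated MTT colorimetric assay. […] 95% confidence limits are approximately EC50/4 to EC50×4.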

Series [2] deals with Human immunodeficiency virus 1. The series is described as follows: Effective concentration against human immunodeficiency virus type 1Y181C mutant strain. Type of series: functional, organism-based. The method in brief: as §1
Series [3] has as its system Human immunodeficiency virus 1. The series is described as follows: Effective concentration against human immunodeficiency virus type 1 G190S mutant strain. It is filed as functional, organism-based. Summed up:
as §1

In series [4] the test system is Human immunodeficiency virus 1. The series is described as follows: Effective concentration against human immunodeficiency virus type 1 wild type strain. Type of series: functional, organism-based.
In series [5] the test system is Human immunodeficiency virus 1. Kind of series: Effective concentration against human immunodeficiency virus type 1 in K103N mutant strain. Type of series: functional, organism-based. Summed up: as §1
The subject of series [6] is Human immunodeficiency virus 1. Kind of series: Effective concentration against human immunodeficiency virus type 1 Y188L mutant strain. It is filed as functional, organism-based. Summed up:
as §1

Series [7] can be described thus: Area under the concentration time curve in monkey (intravenous dosage of 1.25 mg/ kg) was determined. Type of series: ADME. Particulars: cercopithecidae, in vivo. The method in brief: (§2)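 Pharmacokinetics after single iv dosing of drug formulated in PEG 400. Species: Sprague-Dawley rat (4 mg/kg), beagle dog, cynomolgus monkey and white New Zealand rabbit (1.25 mg/kg each). Elimination half-life (t1/2) and exposure (AUCinf) calculated from plasma concentration–time data.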

Series [8] is described as follows: Area under the concentration time curve value in rat (intravenous dosage of 4 mg/kg) was determined. It is filed as ADME, organism-based. On the set-up: dose 4 mg/kg, route intravenous. The following applies: in vivo. Summed up:
as §2

Series [9] can be described thus: Area under the concentration time curve in dog (intravenous dosage of 1.25 mg/kg) was determined. It is filed as ADME, organism-based, Canis lupus familiaris. On the set-up: dose 1.25 mg/kg, route intravenous. Particulars: in vivo. Summed up: as §2
Series [10] concerns Human immunodeficiency virus 1. Kind of series: Effective concentration against human immunodeficiency virus type 1 Y181C mutant strain. It is filed as functional, organism-based. The method in brief: as §1
Series [11] in a line: Half life in dog was determined by intravenous administration. It is filed as ADME, organism-based, Canis lupus familiaris. Particulars: in vivo. The method in brief: as §2
Series [12] in a line: Half life in rat was determined after oral administration. Type of series: ADME, organism-based. Particulars: in vivo. The method in brief:
(§3)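 Oral administration of drug formulated in PEG 400 to Sprague-Dawley rat and beagle dog. Elimination half-life calculated from plasma concentration–time data.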

Series [13] concerns Human immunodeficiency virus 1. Kind of series: Effective concentration against human immunodeficiency virus type 1 K103N and Y181C mutant strains. It is filed as functional, organism-based. The method in brief: as §1
Series [14] in a line: Area under the concentration time curve in rabbit (intravenous dosage of 1.25 mg/kg) was determined. It is filed as ADME, organism-based, Oryctolagus cuniculus. On the set-up: dose 1.25 mg/kg, route intravenous. Particulars: in vivo. The method in brief: as §2
Series [15] in a line: In vivo half life in dog was determined after oral administration. Type of series: ADME, organism-based, Canis lupus familiaris. Summed up: as §3
The nature of series [16]: Half life in rat was determined after intravenous administration. It is filed as ADME, organism-based. Particulars: in vivo. The method in brief:
as §2

Series [17] deals with Human immunodeficiency virus 1. The series is described as follows: Effective concentration against rhuman immunodeficiency virus type 1 wild type mutant strain. Type of series: functional, organism-based. The method in brief:
as §1

In series [18] the test system is Human immunodeficiency virus 1. The series is described as follows: Effective concentration against human immunodeficiency virus type 1 K103N mutant strain. It is filed as functional, organism-based. The method in brief:
as §1

Series [19] deals with Human immunodeficiency virus 1. The series is described as follows: Effective concentration against human immunodeficiency virus type 1 K103N and Y181C mutant strain. It is filed as functional, organism-based. Summed up: as §1
Series [20] concerns Human immunodeficiency virus 1. The series is described as follows: Effective concentration against human immunodeficiency virus type 1 Y181C mutant was determined. It is filed as functional, organism-based. Summed up: as §1
In series [21] the test system is Human immunodeficiency virus 1. Kind of series: Effective concentration against human immunodeficiency virus type 1 wild type srtain. It is filed as functional, organism-based. The method in brief:
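MT-4 human T-cells infected with wild-type HIV-1 and exposed to a range of compound concentrations in medium with 10% fetal calf serum. After 5 days at 37 °C, viability was read by automated MTT colorimetric assay, with mock-infected cells run in parallel.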

The test system of series [22] is Human immunodeficiency virus 1. The series is described as follows: Effective concentration against rhuman immunodeficiency virus type 1 K103N and Y181C mutant strains. It is filed as functional, organism-based.
In series [23] the test system is Human immunodeficiency virus 1. The series is described as follows: Effective concentration against human immunodeficiency virus type 1 wild type. Type of series: functional, organism-based. The method in brief:
as §1

Series [24] relates to Human immunodeficiency virus 1. The series is described as follows: Effective concentration against rhuman immunodeficiency virus type 1 L100I mutant strain. It is filed as functional, organism-based. Summed up:
as §1

For series [25], the system named is Human immunodeficiency virus 1. Kind of series: Effective concentration against rhuman immunodeficiency virus type 1 Y181C mutant strain. It is filed as functional, organism-based. The method in brief: as §1

By EC50 is commonly meant the midpoint of the concentration-response curve. Broadly, the AUC is concentration integrated over time. For orientation: half-life means how long it takes for the measured level to halve.

SMILES strings stand for the structures.

As for `Cc1cc(C)c(Nc2ccnc(Nc3ccc(C#N)cc3)n2)c(C)c1` [DAPIVIRINE], the EC50 in [1] turned out to be 11 nM; in [2], 7 nM; in [3] it was 2 nM; in series [4], 1.2 nM; in series [5] it was 2 nM; in series [6], 37 nM.
Turning to `Cc1cc(/C=C/C#N)cc(C)c1Nc1ccnc(Nc2ccc(C#N)cc2)n1` [RILPIVIRINE], the exposure (AUC) in [7] came to 1400 ng·h/mL; in series [8], 3100 ng·h/mL; in series [9] it was 8700 ng·h/mL; in series [14], 44000 ng·h/mL. Moreover, the EC50 was 0.4 nM in series [1]; 0.1 nM in [3]; 1.3 nM in series [10]; 2 nM in [6]; 1 nM in series [13]; 0.4 nM in series [17]. In series [18], the response was half-maximal at 0.3 nM (EC50). Besides, the half-life in series [11] is 31 h; in [12], 2.8 h; in [15], 39 h; in [16], 4.4 h.
For `O=C1Nc2ccc(Cl)cc2[C@@](C#CC2CC2)(C(F)(F)F)O1` [EFAVIRENZ], the EC50 came to 35 nM in [1]; 275 nM in series [3]; 37 nM in series [19]; 78 nM in series [6]; 2 nM in [20]; 1.4 nM in series [21]. Further, the EC50 in series [18] came to 28 nM.
As for `Cc1ccnc2c1NC(=O)c1cccnc1N2C1CC1` [NEVIRAPINE], the concentration giving a half-maximal response (EC50) amounted to 10000 nM in [22]; 1000 nM in series [3]; 81 nM in series [23]; 10000 nM in [6]; 597 nM in series [24]; 10000 nM in series [25]. The compound further came in with an EC50 in [18] of 2880 nM.
